Published values gathered from unrelated publications.
Each line is one published result; the experiments were not run side by side.
Target: Serine/threonine-protein kinase Nek4 (NEK4, Homo sapiens, UniProt P51957)

CC(C)(O)[C@H]1CC[C@H](Nc2ccc3ncc(-c4cccc(C(F)(F)F)c4)n3n2)CC1 — remaining activity (enzyme activity; inhibitor; 1 µM): 84.3%
CCCS(=O)(=O)Nc1ccc(F)c(C(=O)c2c[nH]c3ncc(-c4ccc(Cl)cc4)cc23)c1F — inhibition (enzyme activity; inhibitor; 1 µM): < 10%
COCCOc1nc(-c2ccc(Cl)nc2)nc2c1CN(C(=O)c1ncn3ccccc13)CC2 — remaining binding (cell-free assay; competition with immobilised ligand; 0.1 µM): 100%
Clc1ccc(Nc2nnc(Cc3ccncc3)c3ccccc23)cc1 — remaining signal (cell-free assay; 0.5 µM): 97.7%
C[C@@]1(Cc2ccc(C#N)cc2)C(=O)N(c2cc(Cl)cc(Cl)c2)c2ncc(C(=O)NC3(c4nc(C5CCC5)no4)CC3)n21 — remaining binding (cell-free assay; competition with immobilised ligand; 1 µM): 12%
CN(C)C1CCN(CC#Cc2nn(C3CCCC3)c3nc(NCc4ccccc4)ncc23)C1 (stereo not drawn) — inhibition (enzyme activity; inhibitor; FRET; 10 µM): 12%
CC(C)(C)c1nc(-c2cccc(NS(=O)(=O)c3c(F)cccc3F)c2F)c(-c2ccnc(N)n2)s1 — remaining activity (enzyme activity; inhibitor; radiometric; 1 µM): 92%
c1ccc(CNc2nc(N3CCOc4ccccc43)nc3c2CCCC3)cc1 — inhibition (target engagement in cells; inhibitor; chemoproteomics; 20 mM): -18.5%
COc1cc2ncnc(Nc3ccc(Oc4ccccc4)cc3C)c2cc1OC — inhibition (enzyme activity; inhibitor; 1 µM): 1%
N#CCCc1ccc2c(c1)-c1[nH]c3ccc([N+](=O)[O-])cc3c1CC(=O)N2 — remaining signal (cell-free assay; 0.5 µM): 104%
CC1=C(C#N)[C@@H](c2ccc3[nH]nc(C)c3c2)C(C#N)=C(c2ccc(Cl)cc2)N1 — remaining binding (cell-free assay; competition with immobilised ligand; 1 µM): 90.1%
CCN1CCN(Cc2ccc(NC(=O)c3ccc(C)c(/C=C/c4cnc5[nH]ccc5c4OC)c3)cc2C(F)(F)F)CC1 — inhibition (target engagement in cells; inhibitor; chemoproteomics; A-375; 50 nM): -31%
COc1cc2c(N3CCN(C(=O)Nc4ccc(OC(C)C)cc4)CC3)ncnc2cc1OCCCN1CCCCC1 — remaining signal (cell-free assay; 0.5 µM): 90.3%
Cc1ccc(C(=O)Nc2ccc(CN3CCN(C)CC3)c(C(F)(F)F)c2)cc1C#Cc1cnc2cccnn12 — remaining activity (enzyme activity; inhibitor; 23.5 nM): 61%
CCC(=O)N[C@@H]1CC[C@H](C(=O)N(C)c2ccc(-c3nc4ccccc4o3)cc2)C1 — remaining binding (cell-free assay; competition with immobilised ligand; 1 µM): 95%
O=C(Nc1cnn(-c2csc(C(=O)NC3COC3)c2)c1)Nc1c(F)cccc1Cl — remaining activity (enzyme activity; inhibitor; 5 µM): 90.8%
O=C(NCCCC1CCCCC1)c1ccc(CNC(=O)c2cnn(-c3ccccc3)c2C(F)(F)F)cc1 — remaining binding (cell-free assay; competition with immobilised ligand; 0.1 µM): 100%
O=C(Nc1cnn(-c2csc(C(=O)NC3COC3)c2)c1)Nc1ccccc1Cl — remaining activity (enzyme activity; inhibitor; 5 µM): 109%
